The source made the active and inactive calls. No cut-off for these calls is given here.
Tests used:
MGC-803 = experiment: Antiproliferative activity against human MGC803 cells after 72 hrs by MTT assay; type: functional, cell-based; settings: MGC-803, 72 h
How it was run: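 MGC-803 and MCF-7 cells grown in DMEM (MCF-7 with 1× NEAA); Bel-7402 and K562 grown in RPMI 1640; all media with 10% FBS. Cells seeded at 3500/well, pre-incubated 24 h, then exposed to compounds in fresh medium (DMSO ≤0.25%) for 72 h at 37 °C. MTT read-out at 570 nm. Quadruplicate wells, repeated three times; means ± SD (n = 3).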

Bel-7402 [1] = experiment: Cell cycle arrest in human Bel7402 cells assessed as accumulation at G1 phase at 2 uM after 48 hrs by propidium iodide staining based flow cytometry (reference value: 34.61%); type: functional
MCF7 [2] = experiment: Induction of apoptosis in human MCF7 cells assessed as increase in caspase-9 protein expression up to 1 uM after 48 hrs by Western blot method; type: functional, cell-based
How it was run: (§1)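 MCF-7 cells were treated at 0, 0.125, 0.25, 0.5 or 1 μM for 48 h, washed in ice-cold PBS and lysed on ice for 20 min. Lysates were spun at 13,000 g, 4 °C. 20 μg protein was run on SDS-PAGE and blotted to PVDF, probed overnight at 4 °C with primary antibodies, then with fluorescent secondary antibodies. Band density was expressed relative to β-actin; three independent experiments.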

MCF7 [3] = experiment: Induction of apoptosis in human MCF7 cells assessed as necrotic cells at 1 uM after 24 hrs by Annexin-V FITC/propidium iodide staining based flow cytometry (reference value: 0.102%); type: functional
Bel-7402 [4] = experiment: Cell cycle arrest in human Bel7402 cells assessed as accumulation at G1 phase at 1 uM after 48 hrs by propidium iodide staining based flow cytometry (reference value: 34.61%); type: functional
MCF7 [5] = experiment: Cell cycle arrest in human MCF7 cells assessed as accumulation at G1 phase at 0.5 uM after 48 hrs by propidium iodide staining based flow cytometry (reference value: 49.77%); type: functional
How it was run: (§2)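 MCF-7 cells, 5 × 10^4 per well, seeded overnight, then exposed to 0.125–1 μM compound, or DMSO, for 48 h. Ethanol-fixed (70%, −20 °C, 12 h) and stained with PI/RNase at 37 °C for 30 min. Phase distribution determined by flow cytometry.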

[6] = Selectivity ratio of IC50 for human KB/CP4 cells to IC50 for human KB-3-1 cells
MCF7 [7] = experiment: Induction of apoptosis in human MCF7 cells assessed as late apoptotic cells at 0.25 uM after 24 hrs by Annexin-V FITC/propidium iodide staining based flow cytometry (reference value: 0.255%); type: functional
MCF7 [8] = experiment: Induction of apoptosis in human MCF7 cells assessed as chromatin condensation at 0.125 to 1 uM after 36 hrs by Hoechst 33342 staining based fluorescence microscopic method; type: functional, cell-based
Mus musculus [9] = experiment: Cardiotoxicity in Balb/c nude mouse xenografted with human MCF7 cells assessed as morphological changes in heart at 20 mg/kg/day, iv for 4 weeks by hematoxylin and eosin staining based microscopic method; type: toxicity, organism-based; settings: in vivo, 672 h
How it was run: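 Male BALB/c nude mice (6 weeks old) carrying subcutaneous MCF-7 xenografts (1 × 10^6 cells). Dosed iv 20 mg/kg daily for 28 days in 10% DMF/2% poloxamer/88% saline; six mice per group. Organs then fixed in 4% paraformaldehyde, paraffin-embedded, cut at 5 μm, stained with Harris hematoxylin and eosin-phloxine, and examined by light microscopy.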

NCI-H460 = experiment: Antiproliferative activity against human NCI-H460 cells after 48 hrs by MTT assay; type: functional, cell-based; settings: NCI-H460, 48 h
How it was run: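 Colorimetric MTT assay. KB-3-1, NCI-H460 and Bel-7404 cells were seeded at 4000 cells/well; resistant KB/CP4, NCI-H460/MX20 and Bel-7404/CP20 were seeded at 7000 cells/well. Cells were pre-incubated 24 h at 37 °C, 5% CO2, then exposed to a compound concentration series for 48 h with DMSO ≤0.25%. Absorbance read at 570 nm. Quadruplicate wells, three repeats; means ± SD.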

MCF7 [10] = experiment: Induction of apoptosis in human MCF7 cells assessed as necrotic cells at 0.125 uM after 24 hrs by Annexin-V FITC/propidium iodide staining based flow cytometry (reference value: 0.102%); type: functional
Mus musculus [11] = experiment: Toxicity in Balb/c nude mouse xenografted with human MCF7 cells assessed as changes in body weight at 20 mg/kg/day, iv for 4 weeks measured once in 2 days during compound dosing; type: organism-based; settings: in vivo
How it was run: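 Mice received 1 × 10^6 tumor cells subcutaneously in the right flank: MCF-7 in male BALB/c nude mice aged six weeks, H22 in male ICR mice aged five weeks. After 7 d they were randomized (six or eight per group). Dosing was 20 mg/kg iv daily in 10% DMF/2% poloxamer/88% saline for 21 or 28 days; saline control. Body weight was recorded every 2 days.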

Bel-7402 [12] = experiment: Cell cycle arrest in human Bel7402 cells assessed as accumulation at S phase at 2 uM after 48 hrs by propidium iodide staining based flow cytometry (reference value: 8.78%); type: functional
MCF7 [13] = experiment: Induction of apoptosis in human MCF7 cells assessed as increase in cytochrome c protein expression at 0.5 to 1 uM after 48 hrs by Western blot method; type: functional, cell-based; how it was run: as §1
[14] = molecular target: T1, M-phase inducer phosphatase 3 (Homo sapiens) (UniProt P30307); experiment: Induction of cdc25c phosphorylation in human MCF7 cells after 48 hrs by Western blot method; type: cell-based; how it was run: as §1
T1 sequence (whole entry): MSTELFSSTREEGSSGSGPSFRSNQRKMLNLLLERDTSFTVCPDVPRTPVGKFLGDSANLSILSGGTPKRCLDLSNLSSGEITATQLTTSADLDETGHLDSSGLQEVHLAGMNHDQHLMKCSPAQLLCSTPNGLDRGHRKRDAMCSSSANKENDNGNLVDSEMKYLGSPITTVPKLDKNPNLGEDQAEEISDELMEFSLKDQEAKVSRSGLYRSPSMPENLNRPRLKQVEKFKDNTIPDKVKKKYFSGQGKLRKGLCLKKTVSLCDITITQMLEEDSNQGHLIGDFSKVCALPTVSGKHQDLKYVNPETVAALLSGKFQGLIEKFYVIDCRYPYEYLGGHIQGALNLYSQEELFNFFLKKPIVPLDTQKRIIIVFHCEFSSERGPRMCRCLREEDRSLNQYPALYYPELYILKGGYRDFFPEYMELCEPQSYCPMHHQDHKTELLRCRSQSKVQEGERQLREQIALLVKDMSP

MCF7 [15] = experiment: Cell cycle arrest in human MCF7 cells assessed as accumulation at S phase at 0.125 uM after 48 hrs by propidium iodide staining based flow cytometry (reference value: 37.18%); type: functional; how it was run: as §2
MCF7 [16] = experiment: Cell cycle arrest in human MCF7 cells assessed as accumulation at G1 phase at 0.25 uM after 48 hrs by propidium iodide staining based flow cytometry (reference value: 49.77%); type: functional; how it was run: as §2
MCF7 [17] = experiment: Downregulation of cdc2 protein expression in human MCF7 cells after 48 hrs by Western blot method; type: functional, cell-based
How it was run: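 MCF-7 cells exposed to 0–1 μM compound for 48 h, then lysed on ice. Lysate (20 μg protein) run on 8–12% SDS-PAGE and transferred to PVDF. Probed overnight at 4 °C with primary antibodies, then fluorescent secondaries. Band densities normalized to β-actin. Mean ± SD of three independent experiments.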

With `C=C1C(=O)[C@]23[C@H](OC(=O)/C=C/c4ccccc4)[C@H]1CC[C@H]2[C@]12C=CCC(C)(C)[C@H]1[C@H](O)[C@]3(O)OC2` the IC50 (MGC-803) was 1030 nM, the Activity (Bel-7402 [1]) was 31.15% and the Activity (MCF7 [2]) was “Active”. The Activity (MCF7 [3]) was 1.14%, the Activity (Bel-7402 [4]) was 32.12% and the Activity (MCF7 [5]) was 43.87%. The “Ratio IC50” value [6] was less than 1, the Activity (MCF7 [7]) was 19.6% and the Activity (MCF7 [8]) was “Active”. For the same molecule, the Activity (Mus musculus [9]) was “Non-Toxic”, the IC50 (NCI-H460) was 2620 nM and the Activity (MCF7 [10]) was 1.14%. For the same molecule, the Activity (Mus musculus [11]) was “Non-Toxic”, the Activity (Bel-7402 [12]) was 10.78% and the Activity (MCF7 [13]) was “Active”. For the same molecule, the Activity [14] was “Dose-dependent effect”, the Activity (MCF7 [15]) was 33.93% and the Activity (MCF7 [16]) was 49.37%. For the same molecule, the Activity (MCF7 [17]) was “Dose-dependent effect”.

— ChEMBL document CHEMBL3997810, “A Novel Potent Anticancer Compound Optimized from a Natural Oridonin Scaffold Induces Apoptosis and Cell Cycle Arrest through the Mitochondrial Pathway” (J Med Chem, 2017)
